Test results as given in ChEMBL document CHEMBL1152486, “Synthesis and antitumor activity of optically active thiourea and their 2-aminobenzothiazole derivatives: a novel class of anticancer agents” (Eur J Med Chem, 2009).

Experiments:
Format in all cases: functional, cell-based
[1] = Cytotoxicity against mouse EAC after 24 hrs by MTT assay; conditions: Ehrlich
How it was run: (§1)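 Standard MTT, 24 h exposure. Cells plated at 10^4/well and allowed 24 h to attach, then exposed to 1–100 μM compound (dissolved in 0.1% DMSO, diluted in medium; vehicle controls 0.1% DMSO). MTT 1 mg/ml for 4 h at 37 °C, formazan dissolved in DMSO, absorbance read at 540 nm. IC50 taken as concentration giving 50% growth inhibition; triplicate.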

MCF7 [2] = assay: Cytotoxicity against human MCF7 cells after 24 hrs by MTT assay; how it was run: as §1
HeLa = assay: Cytotoxicity against human HeLa cells after 24 hrs by MTT assay; how it was run: as §1
MCF7 [3] = assay: Cytotoxicity against human MCF7 cells by MTT assay
How it was run: (§2)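 MCF-7 time-course MTT. Cells seeded at 5 × 10^3/well and exposed to 1–50 μM compound. Percentage cytotoxicity and IC50 determined at 24, 48 and 72 h of drug incubation. MTT read-out at 540 nm after formazan solubilization in DMSO.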

MCF7 [4] = assay: Cytotoxicity against human MCF7 cells after 48 hrs by MTT assay; conditions: MCF7, 48 h; how it was run: as §2
MCF7 [5] = assay: Cytotoxicity against human MCF7 cells after 72 hrs by MTT assay; conditions: MCF7, 72 h; how it was run: as §2
MCF7 [6] = assay: DNA damaging activity in human MCF7 cells assessed as increase in tail moment after 24 hrs by alkaline comet assay
How it was run: (§3)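 Alkaline comet assay in MCF-7 after 24 h exposure to 5–50 μM. About 20,000 cells embedded in 0.75% low-melt agarose over a 1.5% agarose layer. Alkaline unwinding 1 h, then electrophoresis at pH 13 for 20 min, 16 V. Ethidium bromide staining; ~50 cells scored per slide, two slides per concentration; means ± SEM.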

MCF7 [7] = assay: DNA damaging activity in human MCF7 cells assessed as elongated tail length after 24 hrs by alkaline comet assay; how it was run: as §3
MCF7 [8] = assay: DNA damaging activity in human MCF7 cells assessed as olive tail moment after 24 hrs by alkaline comet assay; how it was run: as §3
MCF7 [9] = assay: DNA damaging activity in human MCF7 cells assessed as tail DNA content after 24 hrs by alkaline comet assay; how it was run: as §3

Row | Compound | IC50 [1] | IC50 (MCF7 [2]) | IC50 (HeLa) | other results
1 | Fc1cc2sc(N[C@@H]3CCCC[C@@H]3OCc3ccccc3)nc2cc1Cl | 20.6 µM | Dose-dependent effect | 60.8 µM | 
2 | CC[C@@H](NC(=S)Nc1ccc(F)c(Cl)c1)c1ccccc1 | 80.2 µM | Dose-dependent effect |  | 
3 | C[C@@H](Nc1nc2cc(Cl)c(F)cc2s1)c1ccc(Cl)cc1 | 25.5 µM | Dose-dependent effect | 69.7 µM | 
4 | C[C@@H](NC(=S)Nc1ccc(F)c(Cl)c1)c1ccc(Cl)cc1 | 17.3 µM | Dose-dependent effect | 43 µM | IC50 (MCF7 [3]): tde; IC50 (MCF7 [4]): 16.3 µM; IC50 (MCF7 [5]): 11.4 µM; Activity (MCF7 [6]): Dose-dependent effect; Activity (MCF7 [7]): Dose-dependent effect; Activity (MCF7 [8]): Dose-dependent effect; Activity (MCF7 [9]): Dose-dependent effect
5 | CCCCCC[C@@H](C)NC(=S)Nc1ccc(F)c(Cl)c1 | 25.5 µM | Dose-dependent effect | 49.1 µM | 
6 | CCCCCC[C@@H](C)Nc1nc2cc(Cl)c(F)cc2s1 | 24.6 µM | Dose-dependent effect | 48 µM | IC50 (MCF7 [3]; TDE = time-dependent effect): tde; IC50 (MCF7 [4]): 24.8 µM; IC50 (MCF7 [5]): 15 µM
7 | Fc1ccc(NC(=S)NC2CCCCC2OCc2ccccc2)cc1Cl (stereo not drawn) | 10.6 µM | Dose-dependent effect | 33.8 µM | IC50 (MCF7 [3]; TDE = time-dependent effect): tde; IC50 (MCF7 [4]): 12.8 µM; IC50 (MCF7 [5]): 8.61 µM
8 | CC(Nc1nc2cc(Cl)c(F)cc2s1)c1ccccc1 (single isomer, unassigned) | 36.6 µM | Dose-dependent effect | 58.9 µM | 
9 | C[C@@H](NC(=S)Nc1ccc(F)c(Cl)c1)c1ccccc1 | 23.6 µM | Dose-dependent effect | 66.2 µM | 
10 | CC(Nc1nc2cc(Cl)c(F)cc2s1)c1ccc(F)cc1 (single isomer, unassigned) | 35.4 µM | Dose-dependent effect | 61.9 µM | 
11 | COc1cccc2c1C(=O)c1c(O)c3c(c(O)c1C2=O)C[C@@](O)(C(=O)CO)C[C@@H]3O[C@H]1C[C@H](N)[C@H](O)[C@H](C)O1 [DOXORUBICIN] | 4.18 µM | Dose-dependent effect |  | 
12 | COc1ccc([C@@H](C)NC(=S)Nc2ccc(F)c(Cl)c2)cc1 | 45.6 µM | Dose-dependent effect | 77.5 µM | 
13 | CC(Nc1nc2cc(Cl)c(F)cc2s1)C1CCCCC1 (single isomer, unassigned) | 29.8 µM | Dose-dependent effect | 72.5 µM | 
14 | COc1ccc(C(C)Nc2nc3cc(Cl)c(F)cc3s2)cc1 (single isomer, unassigned) | 75.4 µM | Dose-dependent effect |  | 
15 | CCC(Nc1nc2cc(Cl)c(F)cc2s1)c1ccccc1 (single isomer, unassigned) | 32.2 µM | Dose-dependent effect | 53.3 µM | 
16 | C[C@@H](NC(=S)Nc1ccc(F)c(Cl)c1)c1ccc(F)cc1 | 29.9 µM | Dose-dependent effect | 71.4 µM | 
